pEC50: −log10 of the molar value. Calls of active or inactive are those of the source. The rule behind the calls is not given here.
Legend:
[1] = tested on: HUVEC; experiment: Cytotoxicity against HUVEC assessed as reduction in cell viability at 1 uM after 24 hrs by cell-titer blue assay; assay type: cell-based; settings: human
[2] = tested on: MG-63; experiment: Cell cycle arrest in human MG63 cells assessed as accumulation at S phase after 24 hrs by propidium iodide-staining based flow cytometry (reference value: 20.2 +/- 1.8%); assay type: functional
[3] = tested on: HOS; experiment: Cell cycle arrest in human HOS cells assessed as accumulation at S phase after 24 hrs by propidium iodide-staining based flow cytometry (reference value: 37.1 +/- 1.6%); assay type: functional
[4] = tested on: HOS; experiment: Cell cycle arrest in human HOS cells assessed as accumulation at G1 phase after 24 hrs by propidium iodide-staining based flow cytometry (reference value: 47.8 +/- 0.7%); assay type: functional
[5] = tested on: MG-63; experiment: Induction of apoptosis in human MG63 cells at 12.5 by Annexin V-FITC/propidium iodide double staining based flow cytometry relative to control; assay type: functional
[6] = tested on: 143B; experiment: Cell cycle arrest in human 143B cells assessed as accumulation at S phase after 24 hrs by propidium iodide-staining based flow cytometry (reference value: 26.6 +/- 0.4%); assay type: functional
[7] = tested on: HOS; experiment: Cell cycle arrest in human HOS cells assessed as accumulation at G2 phase after 24 hrs by propidium iodide-staining based flow cytometry (reference value: 15.1 +/- 0.97%); assay type: functional
[8] = target: T1, Fatty-acid amide hydrolase 1 (Sus scrofa, UniProt Q9TUI8); experiment: Drug metabolism in pig forebrain membranes assessed as FAAH-mediated 10,11-EDP formation by measuring hydrolysis rate per mg protein at 20 uM after 40 mins by LC-MS/MS analysis; assay type: ADME, cell membranes, Membrane
T1 sequence (Q9TUI8 whole entry): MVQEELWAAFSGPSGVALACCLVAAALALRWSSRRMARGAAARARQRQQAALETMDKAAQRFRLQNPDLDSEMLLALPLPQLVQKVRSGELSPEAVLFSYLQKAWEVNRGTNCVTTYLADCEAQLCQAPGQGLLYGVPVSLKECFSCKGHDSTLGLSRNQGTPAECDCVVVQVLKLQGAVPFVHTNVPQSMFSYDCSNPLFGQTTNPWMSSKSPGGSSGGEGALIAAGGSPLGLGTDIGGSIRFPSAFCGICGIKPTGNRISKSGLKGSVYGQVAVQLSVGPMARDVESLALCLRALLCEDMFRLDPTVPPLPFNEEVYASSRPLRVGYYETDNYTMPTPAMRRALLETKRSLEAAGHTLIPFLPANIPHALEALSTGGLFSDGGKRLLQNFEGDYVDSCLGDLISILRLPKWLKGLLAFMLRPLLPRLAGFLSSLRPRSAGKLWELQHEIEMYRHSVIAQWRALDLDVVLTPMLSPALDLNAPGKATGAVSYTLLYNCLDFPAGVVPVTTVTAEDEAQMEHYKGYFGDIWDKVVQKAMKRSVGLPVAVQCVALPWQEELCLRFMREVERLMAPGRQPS
Procedure, shortened: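 Each 0.5 mL reaction held 5 µg membrane protein in the same buffer with 20 µM amide. Reactions were stopped at 40 min with methanol containing 1 mM PMSF and centrifuged. The supernatant was run on C18 LC-MS/MS, negative ESI, MRM for 10,11-EDP (m/z 343.0).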

[9] = tested on: 143B; experiment: Cell cycle arrest in human 143B cells assessed as accumulation at G1 phase after 24 hrs by propidium iodide-staining based flow cytometry (reference value: 56.2 +/- 2.7%); assay type: functional
[10] = tested on: MG-63; experiment: Cell cycle arrest in human MG63 cells assessed as accumulation at G1 phase after 24 hrs by propidium iodide-staining based flow cytometry (reference value: 62.9 +/- 1.8%); assay type: functional
[11] = tested on: 143B; experiment: Cell cycle arrest in human 143B cells assessed as accumulation at G2 phase after 24 hrs by propidium iodide-staining based flow cytometry (reference value: 17.2 +/- 2.3%); assay type: functional
[12] = tested on: 143B; experiment: Induction of apoptosis in human 143B cells at 12.5 by Annexin V-FITC/propidium iodide double staining based flow cytometry relative to control; assay type: functional
[13] = tested on: HOS; experiment: Induction of apoptosis in human HOS cells at 12.5 by Annexin V-FITC/propidium iodide double staining based flow cytometry relative to control; assay type: functional
[14] = tested on: HUVEC; experiment: Anti-angiogenic activity in HUVEC assessed as inhibition of tube formation at 0.5 to 1 uM after 5 hrs by fluorescent microscopy based matrigel assay; assay type: functional, cell-based; settings: Homo sapiens
Procedure, shortened: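 HUVEC at passage 2 were grown to 80% confluency, and 15,000 cells were plated on Matrigel pre-set 1 h at 37 °C. Cells got vehicle, 0.5 or 1 μM compound, with no-matrix and vinblastine controls, in duplicate wells for 5 h at 37 °C. After washing, cells were stained 30 min at 37 °C. Fluorescence images were scored for tube formation with an angiogenesis analyzer.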

[15] = tested on: MG-63; experiment: Cell cycle arrest in human MG63 cells assessed as accumulation at G2 phase after 24 hrs by propidium iodide-staining based flow cytometry (reference value: 16.9 +/- 0.01%); assay type: functional
[16] = tested on: MG-63; experiment: Antimigratory activity in human MG63 cells at 5 uM measured after 6 hrs by wound-healing assay; assay type: functional, cell-based
Procedure, shortened: (§1)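 A confluent monolayer of HOS, 143B or MG63 cells (DMEM, 10% FBS) was scratched with a pipette tip, then given fresh medium with 5 μM compound or vehicle at 37 °C, 5% CO₂. Images were taken every 2 h and wound area normalized to 100% at 0 h. Results are the ratio of wound remaining, treated to control, at 6 and 10 h.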

[17] = tested on: HOS; experiment: Antimigratory activity in human HOS cells at 5 uM after 6 to 10 hrs by wound-healing assay; assay type: functional, cell-based; procedure, shortened: as §1
[18] = tested on: 143B; experiment: Cytotoxicity against human 143B cells assessed as reduction in cell viability at 12.5 uM after 24 hrs by cell-titer blue assay; assay type: functional, cell-based
[19] = tested on: 143B; experiment: Antimigratory activity in human 143B cells at 5 uM measured after 10 hrs by wound-healing assay; assay type: functional, cell-based; procedure, shortened: as §1
[20] = tested on: MG-63; experiment: Antimigratory activity in human MG63 cells at 5 uM measured after 10 hrs by wound-healing assay; assay type: functional, cell-based; procedure, shortened: as §1
[21] = tested on: 143B; experiment: Induction of apoptosis in human 143B cells at 12.5 in presence of AM 630 by Annexin V-FITC/propidium iodide double staining based flow cytometry relative to control; assay type: functional
[22] = tested on: 143B; experiment: Induction of apoptosis in human 143B cells at 12.5 in presence of rimonabant by Annexin V-FITC/propidium iodide double staining based flow cytometry relative to control; assay type: functional
[23] = tested on: 143B; experiment: Cytotoxicity against human 143B cells assessed as reduction in cell viability at 25 uM after 24 hrs by cell-titer blue assay; assay type: functional, cell-based
[24] = tested on: 143B; experiment: Antimigratory activity in human 143B cells at 5 uM measured after 10 hrs in presence of CB1 receptor antagonist rimonabant by wound-healing assay; assay type: functional, cell-based
[25] = target: Cannabinoid receptor 2 (Homo sapiens, UniProt P34972); experiment: Agonist activity at N-terminal FLAG-tagged human CB2 receptor transfected in human HTLA cells assessed as induction of beta-arrestin-recruitment after 8 to 14 hrs by bright-glo luminescence based assay; assay type: functional, cell-based
Chain of Cannabinoid receptor 2 (P34972 whole entry): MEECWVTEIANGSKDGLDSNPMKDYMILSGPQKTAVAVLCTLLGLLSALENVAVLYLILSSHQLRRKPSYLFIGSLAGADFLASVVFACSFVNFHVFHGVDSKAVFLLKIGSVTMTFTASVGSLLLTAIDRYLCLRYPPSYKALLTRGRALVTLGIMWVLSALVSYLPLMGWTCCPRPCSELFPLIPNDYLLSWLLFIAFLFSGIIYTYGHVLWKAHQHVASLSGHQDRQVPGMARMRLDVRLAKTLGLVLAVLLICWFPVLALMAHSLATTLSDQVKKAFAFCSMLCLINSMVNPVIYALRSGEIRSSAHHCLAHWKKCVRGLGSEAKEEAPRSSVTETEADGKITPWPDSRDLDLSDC
Procedure, shortened: (§2)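 HTLA cells (DMEM, 10% FBS, puromycin 2 μg/mL, hygromycin B 100 μg/mL) were seeded at 20,000 per well on poly-L-lysine and transfected after 18–24 h with CNR1 or CNR2 Tango plasmid, 0.1 μg/well. After 36–48 h they were starved 4 h in 1% dialyzed FBS, or 30 min with 1 μM AUDA for epoxides. Log-dose compound was added for 8–14 h, then Bright-Glo luminescence read. RLU was normalized to % receptor response and fitted to a dose-response curve.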

[26] = target: Cannabinoid receptor 1 (Homo sapiens, UniProt P21554); experiment: Agonist activity at N-terminal FLAG-tagged human CB1 receptor transfected in human HTLA cells assessed as induction of beta-arrestin-recruitment after 8 to 14 hrs by bright-glo luminescence based assay; assay type: functional, cell-based; procedure, shortened: as §2
Chain of Cannabinoid receptor 1 (P21554 whole entry): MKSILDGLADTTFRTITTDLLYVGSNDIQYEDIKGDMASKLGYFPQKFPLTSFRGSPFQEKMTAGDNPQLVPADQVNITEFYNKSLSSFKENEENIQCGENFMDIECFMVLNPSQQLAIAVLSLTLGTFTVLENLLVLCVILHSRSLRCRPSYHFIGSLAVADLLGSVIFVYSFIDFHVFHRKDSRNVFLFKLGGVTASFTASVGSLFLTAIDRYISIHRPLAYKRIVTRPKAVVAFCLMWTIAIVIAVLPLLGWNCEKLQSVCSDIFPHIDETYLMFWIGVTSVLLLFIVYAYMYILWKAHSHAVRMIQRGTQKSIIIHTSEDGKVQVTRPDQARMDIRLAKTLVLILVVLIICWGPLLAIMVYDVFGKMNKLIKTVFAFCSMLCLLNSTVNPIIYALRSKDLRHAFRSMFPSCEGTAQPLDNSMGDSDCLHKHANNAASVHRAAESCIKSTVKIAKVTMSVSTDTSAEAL

Row | Structure (SMILES) | Activity [1] | Activity [2] [%] | Activity [3] [%] | Activity [4] [%] | Activity [5] [%] | Activity [6] [%] | Activity [7] [%] | Drug metabolism [8] [pmol/min] | Activity [9] [%] | Activity [10] [%] | Activity [11] [%] | Activity [12] [%] | Activity [13] [%] | Activity [14] | Activity [15] [%] | Activity [18] | Activity [19] | Activity [21] [%] | Activity [22] [%] | Activity [23] | also measured
1 | CC/C=C\C/C=C\C/C=C\CC1OC1C/C=C\C/C=C\CCC(=O)NC(C)CO (configuration not stated) | Non-Toxic | 10.8 | 24.3 | 55.8 | 17.5 | 41.8 | 20 | 0.99 | 50.1 | 76.7 | 8.1 | 18.8 | 20.2 | Active | 12.5 | – | – | – | – | – | –
2 | CC/C=C\C/C=C\CC1OC1C/C=C\C/C=C\C/C=C\CCC(=O)NCCO (configuration not stated) | – | – | – | – | 16.9 | – | – | – | – | – | – | 9.95 | 19.6 | – | – | Active | inactive | 9.2 | 13.03 | Active | Activity [16]: inactive; Activity [17]: inactive; Activity [20]: Active
3 | CC/C=C\C/C=C\C/C=C\C/C=C\CC1OC1C/C=C\CCC(=O)NCCO (configuration not stated) | – | – | – | – | 16.4 | – | – | – | – | – | – | 8.75 | 17.1 | – | – | Active | inactive | 10.1 | 14.6 | Active | Activity [17]: inactive; Activity [20]: Active
4 | CC/C=C\C/C=C\C/C=C\CC1OC1C/C=C\C/C=C\CCC(=O)NCCCO (configuration not stated) | Non-Toxic | 19 | 20.7 | 62.2 | 15.2 | 24 | 17.1 | – | 52.2 | 63.5 | 23.7 | 25.7 | 17.1 | Active | 17.5 | – | – | – | – | – | –
5 | CC/C=C\CC1OC1C/C=C\C/C=C\C/C=C\C/C=C\CCC(=O)NCCO (configuration not stated) | – | – | – | – | – | – | – | – | – | – | – | – | – | – | – | inactive | – | – | – | Active | –
6 | CCC1OC1C/C=C\C/C=C\C/C=C\C/C=C\C/C=C\CCC(=O)NCCO (configuration not stated) | – | – | – | – | – | – | – | – | – | – | – | – | – | – | – | inactive | – | – | – | Active | –
7 | CC/C=C\C/C=C\C/C=C\CC1OC1C/C=C\C/C=C\CCC(=O)NC1CC1 (configuration not stated) | Non-Toxic | 23.1 | 30.5 | 54.4 | 17.1 | 22.9 | 15.1 | 5.17 | 54.2 | 59.6 | 22.9 | 21.3 | 27.2 | Active | 16.9 | – | – | – | – | – | –
8 | CC/C=C\C/C=C\C/C=C\CC1OC1C/C=C\C/C=C\CCC(=O)NCCO (configuration not stated) | Non-Toxic | 17.9 | 20.3 | 67.2 | 26.6 | 28.9 | 12.4 | 30 | 50.7 | 67.7 | 21.1 | 17.92 | 31.1 | Active | 14.4 | Active | Active | 10.9 | 7.44 | Active | Activity [24]: inactive; pEC50 [25]: 7.65; pEC50 [26]: 9.37

— ChEMBL document CHEMBL4138311, “Antitumorigenic Properties of Omega-3 Endocannabinoid Epoxides” (J Med Chem, 2018)
